Active and inactive are the calls of the source. The rule behind the calls is not given here.
Assays:
Escherichia coli [1] = experiment: Antibacterial activity against Escherichia coli ECM1642 after 18 hrs by twofold serial dilution method; format: functional; conditions: ECM1642, 18 h
Method in brief: (§1)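 Broth microdilution: cells at 10^5 mL−1 in broth, serial 2-fold dilutions of compound, triplicate determinations; 18 h at 37 °C; growth followed by absorbance at 600 nm. MIC taken as the lowest concentration giving complete growth inhibition.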

Escherichia coli [2] = experiment: Antibacterial activity against Escherichia coli ECM116 mar1642 overexpressing […] pump after 18 hrs by twofold serial dilution method; format: functional; conditions: ECM116, 18 h
Method in brief: (§2)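 Broth microdilution with serial 2-fold dilutions of compound, cells inoculated at 10^5 per mL, in triplicate. MIC is the lowest concentration giving complete growth inhibition over 18 h at 37 °C. Growth is read as absorbance at 600 nm.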

Staphylococcus aureus [3] = experiment: Antibacterial activity against Staphylococcus aureus K1758 NorA efflux pump-deficient mutant after 18 hrs by twofold serial dilution method; format: functional; conditions: K1758, 18 h; method in brief: as §2
Staphylococcus aureus [4] = experiment: Antibacterial activity against Staphylococcus aureus K2378 overexpressing NorA efflux pump after 18 hrs by twofold serial dilution method; format: functional; conditions: K2378, 18 h; method in brief: as §2
Escherichia coli [5] = experiment: Antibacterial activity against Escherichia coli BW-25116 TolC-deficient mutant after 18 hrs by twofold serial dilution method; format: functional; conditions: BW25116, 18 h; method in brief: as §2
Escherichia coli [6] = experiment: Antibacterial activity against Escherichia coli K-12 after 18 hrs by twofold serial dilution method; format: functional; conditions: K-12, 18 h; method in brief: as §1
Escherichia coli [7] = experiment: Antibacterial activity against Escherichia coli BW-25116 TolC-deficient mutant after 18 hrs by twofold serial dilution method relative to berberine; format: functional, BW25116
Method in brief: (§3)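 Broth microdilution with an inoculum of 10^5 cells/mL and serial 2-fold compound dilutions, run in triplicate. Plates were incubated 18 h at 37 °C and growth was read as absorbance at 600 nm. MIC was the lowest concentration giving complete growth inhibition.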

Staphylococcus aureus [8] = experiment: Antibacterial activity against Staphylococcus aureus K2378 overexpressing NorA efflux pump after 18 hrs by twofold serial dilution method relative to berberine; format: functional
Escherichia coli [9] = experiment: Antibacterial activity against Escherichia coli ECM116 mar1642 overexpressing […] pump after 18 hrs by twofold serial dilution method relative to berberine; format: functional; method in brief: as §3
Staphylococcus aureus [10] = experiment: Antibacterial activity against wild type Staphylococcus aureus 8325-4 after 18 hrs by twofold serial dilution method relative to berberine; format: functional; method in brief: as §3
Staphylococcus aureus [11] = experiment: Antibacterial activity against Staphylococcus aureus K1758 NorA efflux pump-deficient mutant after 18 hrs by twofold serial dilution method relative to berberine; format: functional
Staphylococcus aureus [12] = experiment: Antibacterial activity against wild type Staphylococcus aureus 8325-4 after 18 hrs by twofold serial dilution method; format: functional; conditions: 8325-4, 18 h; method in brief: as §1
Enterococcus faecalis [13] = experiment: Antibacterial activity against Enterococcus faecalis OG1RF after 18 hrs by twofold serial dilution method; format: functional; method in brief: as §1
[14] = target: T1, Quinolone resistance protein NorA (Staphylococcus aureus) (UniProt P0A0J7); experiment: Inhibition of NorA efflux pump in Staphylococcus aureus K2378 overexpressing NorA efflux pump overexpressing NorA efflux pump assessed as increase in berberine accumulation at 3 uM
T1 sequence (whole entry): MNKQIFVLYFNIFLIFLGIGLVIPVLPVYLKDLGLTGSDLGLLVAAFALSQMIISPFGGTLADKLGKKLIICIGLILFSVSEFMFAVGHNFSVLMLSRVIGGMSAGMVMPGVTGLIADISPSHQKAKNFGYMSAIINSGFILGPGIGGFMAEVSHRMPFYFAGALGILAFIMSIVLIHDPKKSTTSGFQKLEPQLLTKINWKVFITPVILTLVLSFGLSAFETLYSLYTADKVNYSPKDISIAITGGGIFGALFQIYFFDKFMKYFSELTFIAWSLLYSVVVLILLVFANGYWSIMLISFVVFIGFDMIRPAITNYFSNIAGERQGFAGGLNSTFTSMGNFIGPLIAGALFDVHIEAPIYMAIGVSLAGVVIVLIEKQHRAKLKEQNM
Method in brief: (§4)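 Cells are grown at 37 °C to OD600 1.5 and washed twice in PBS. They are energised in PBS with 10 mM dextrose (OD ~0.8) for 1 h at 37 °C with aeration, washed, then diluted to OD ~0.3 in PBS. Compounds are added at 3 μM final. Accumulation is followed by fluorescence at ex/em 355/517 nm, with cell-free background subtracted.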

[15] = target: T1, Quinolone resistance protein NorA (Staphylococcus aureus); experiment: Inhibition of NorA efflux pump in Staphylococcus aureus K1758 NorA efflux pump-deficient mutant assessed as increase in berberine accumulation at 3 uM; method in brief: as §4
[16] = target: T1, Quinolone resistance protein NorA (Staphylococcus aureus); experiment: Inhibition of NorA efflux pump in wild type Staphylococcus aureus 8325-4 assessed as potentiation of EtBr uptake at 3 uM
Method in brief: (§5)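 Cells are prepared as for the accumulation assay: grown to OD600 1.5, washed in PBS, energised 1 h at 37 °C in PBS with 10 mM dextrose, then diluted to OD ~0.3 in PBS. The inhibitor (3 μM final) is added before ethidium bromide. Uptake is read by fluorescence at ex/em 530/600 nm, with cell-free background subtracted.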

Enterococcus faecalis [17] = experiment: Antibacterial activity against Enterococcus faecalis V583 after 18 hrs by twofold serial dilution method; format: functional; conditions: V583, 18 h; method in brief: as §1
[18] = target: T1, Quinolone resistance protein NorA (Staphylococcus aureus); experiment: Inhibition of NorA efflux pump in wild type Staphylococcus aureus 8325-4 assessed as increase in berberine accumulation at 3 uM; method in brief: as §4
[19] = target: T1, Quinolone resistance protein NorA (Staphylococcus aureus); experiment: Inhibition of NorA efflux pump in Staphylococcus aureus K1758 NorA efflux pump-deficient mutant assessed as potentiation of EtBr uptake at 3 uM; method in brief: as §5
[20] = target: T1, Quinolone resistance protein NorA (Staphylococcus aureus); experiment: Inhibition of NorA efflux pump in Staphylococcus aureus K2378 overexpressing NorA efflux pump assessed as inhibition of EtBr efflux at 3 uM
Method in brief: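 K2378 cells are grown at 37 °C to OD ~0.9, washed in PBS and loaded with 3 μM ethidium bromide plus 30 μg/mL reserpine for 20 min at 37 °C. After ice-cold washes, they are added at OD 0.3 to ice-cold PBS with 10 mM dextrose containing inhibitor at 3 μM final. The no-efflux control is PBS without dextrose plus reserpine. Efflux is read at ex/em 530/600 nm.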

[21] = target: T1, Quinolone resistance protein NorA (Staphylococcus aureus); experiment: Inhibition of NorA efflux pump in Staphylococcus aureus K2378 overexpressing NorA efflux pump assessed as potentiation of EtBr uptake at 3 uM; method in brief: as §5
Enterococcus faecalis [22] = experiment: Antibacterial activity against Enterococcus faecalis MMH594 after 18 hrs by twofold serial dilution method; format: functional; conditions: MMH594, 18 h; method in brief: as §1
Nucleic Acid [23] = experiment: Binding affinity to quadruplex Q3 DNA by electrospray ionization mass spectrometry; format: nucleic-acid assay
Nucleic Acid [24] = experiment: Binding affinity to D2 duplex DNA by electrospray ionization mass spectrometry; format: nucleic-acid assay
Method in brief: (§6)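 Duplex D1, D2 or forked F10 was annealed from complementary strands in 0.1 M ammonium acetate. ESI-MS used a 100 V cone voltage; thirty acquisitions were combined, baseline-subtracted and smoothed.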

Nucleic Acid [25] = experiment: Binding affinity to quadruplex Q1 DNA by electrospray ionization mass spectrometry; format: nucleic-acid assay
Nucleic Acid [26] = experiment: Binding affinity to F10 duplex DNA by electrospray ionization mass spectrometry; format: nucleic-acid assay; method in brief: as §6
Nucleic Acid [27] = experiment: Binding affinity to D1 duplex DNA by electrospray ionization mass spectrometry; format: nucleic-acid assay; method in brief: as §6

| Structure (SMILES) | MIC (Escherichia coli [1]) [µM] | MIC (Escherichia coli [2]) [µM] | MIC (Staphylococcus aureus [3]) [µM] | MIC (Staphylococcus aureus [4]) [µM] | MIC (Escherichia coli [5]) [µM] | MIC (Escherichia coli [6]) [µM] | fold change (FC) (Escherichia coli [7]) | fold change (FC) (Staphylococcus aureus [8]) | fold change (FC) (Escherichia coli [9]) | fold change (FC) (Staphylococcus aureus [10]) | fold change (FC) (Staphylococcus aureus [11]) | MIC (Staphylococcus aureus [12]) [µM] | MIC (Enterococcus faecalis [13]) [µM] | MIC (Enterococcus faecalis [17]) [µM] | MIC (Enterococcus faecalis [22]) [µM] | also measured |
| --- | --- | --- | --- | --- | --- | --- | --- | --- | --- | --- | --- | --- | --- | --- | --- | --- |
| COc1ccc2c(OCc3ccc(C#N)cc3)c3[n+](cc2c1OC)CCc1cc2c(cc1-3)OCO2.[Br-] | > 183 | 45.7 | 91.4 | > 183 | 91.4 | > 183 | 4 | 4 | 7 | 2 | <2 | 183 |  |  |  |  |
| COc1ccc2c(OCc3ccccn3)c3[n+](cc2c1OC)CCc1cc2c(cc1-3)OCO2.[Br-] | > 191 | 191 | 191 | > 191 | 191 | > 191 | 2 | >3 | 2 | <2 | <5 | > 191 |  |  |  |  |
| COc1ccc2c(OCc3ccccc3)c3[n+](cc2c1OC)CCc1cc2c(cc1-3)OCO2.[Br-] | > 192 | 24 | 12 | 95.8 | 12 | > 192 | 27 | 7 | 14 | 14 | 3 | 24 |  |  |  |  |
| COc1ccc2c(Cc3ccccc3-c3cc4cc([N+](=O)[O-])ccc4[nH]3)c3[n+](cc2c1OC)CCc1cc2c(cc1-3)OCO2 | > 150 | > 150 | 3.1 | 3.1 | > 150 | > 150 |  |  |  |  |  | 3.1 | 6.3 | 6.3 | 6.3 | Activity [14]: Active; Activity [15]: Active; Activity [16]: Active; Activity [18]: Active; Activity [19]: Active; Activity [20]: Active; Activity [21]: Active |
| COc1ccc2cc3[n+](cc2c1OC)CCc1cc2c(cc1-3)OCO2 [BERBERINE CHLORIDE] | > 2600 | 325 | 40 | > 650 | 325 | > 2600 |  |  |  |  |  | 325 | 650 | > 650 | > 650 |  |
| COc1ccc2c(OCc3ccc4ccccc4c3)c3[n+](cc2c1OC)CCc1cc2c(cc1-3)OCO2.[Br-] | > 175 | 21.9 | 5.5 | 21.9 | 10.9 | > 175 | 30 | >30 | 15 | 30 | 7 | 10.9 |  |  |  | Activity (Nucleic Acid [23]): 67%; Activity (Nucleic Acid [24]): 20%; Activity (Nucleic Acid [25]): 100%; Activity (Nucleic Acid [26]): 15%; Activity (Nucleic Acid [27]): 30% |

Reference: ChEMBL document CHEMBL1158423, “Antibacterial activity of berberine-NorA pump inhibitor hybrids with a methylene ether linking group” (2009)
